From ChEMBL document CHEMBL1806386, “Antiproliferative activity of aroylacrylic acids. Structure-activity study based on molecular interaction fields” (Eur J Med Chem, 2011)

What was measured:
K562 = experiment: Antiproliferative activity against human K562 cells assessed as inhibition of cell survival after 72 hrs by MTT method; assay type: functional, cell-based; settings: K562, 72 h
Procedure, shortened: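 K562 grown in suspension at 3000 cells/well in RPMI-1640 with 10% FBS, 3 mmol/L L-glutamine, 25 mM Hepes, pH 7.2. Five concentrations added 2 h after seeding from 10 mM DMSO stocks, in triplicate. MTT read 72 h later, SDS solubilization, A570. IC50 taken from blank-subtracted survival relative to control, mean of three experiments.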

HeLa [1] = experiment: Antiproliferative activity against human HeLa cells assessed as inhibition of cell survival after 72 hrs by MTT method; assay type: functional, cell-based
Procedure, shortened: (§1)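 HeLa (2000 cells/well) or LS174 (5000 cells/well) seeded in RPMI-1640 with 10% FBS, 3 mmol/L L-glutamine, 25 mM Hepes, pH 7.2; five concentrations added after 20 h from 10 mM DMSO stocks, each in triplicate. MTT 72 h after dosing, 4 h at 37 °C, SDS solubilization, A570 next day. Blank-subtracted survival vs control; IC50 is the mean of three experiments.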

[2] = Antiproliferative activity against human LS 174T cells assessed as inhibition of cell survival after 72 hrs by MTT method; assay type: functional, cell-based; settings: LS174T; procedure, shortened: as §1
HeLa [3] = experiment: Cell cycle arrest in human HeLa cells assessed as accumulation at S phase at 2 times IC50 after 24 hrs using propidium iodide staining by flow cytometry (reference value: 24.47%); assay type: functional
Procedure, shortened: (§2)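 HeLa cells, 5×10⁵ per aliquot, treated at two times the 72 h IC50 for 24, 48 or 72 h alongside untreated controls. Fixed in 70% ethanol on ice for one week, given RNase A at 37 °C for 30 min, then PI for at least 30 min. Flow cytometry with 488 nm excitation, FL2 at 585/42 nm, doublets excluded, 20,000 events per sample.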

HeLa [4] = experiment: Cell cycle arrest in human HeLa cells assessed as accumulation at S phase at 2 times IC50 after 72 hrs using propidium iodide staining by flow cytometry (reference value: 22.53%); assay type: functional; procedure, shortened: as §2
HeLa [5] = experiment: Cell cycle arrest in human HeLa cells assessed as accumulation at S phase at 2 times IC50 after 48 hrs using propidium iodide staining by flow cytometry (reference value: 20.14%); assay type: functional; procedure, shortened: as §2
HeLa [6] = experiment: Cell cycle arrest in human HeLa cells assessed as accumulation at sub-G1 phase at 2 times IC50 after 48 hrs using propidium iodide staining by flow cytometry (reference value: 6.87%); assay type: functional; procedure, shortened: as §2
HeLa [7] = experiment: Cell cycle arrest in human HeLa cells assessed as accumulation at sub-G1 phase at 2 times IC50 after 24 hrs using propidium iodide staining by flow cytometry (reference value: 3.34%); assay type: functional; procedure, shortened: as §2
HeLa [8] = experiment: Cell cycle arrest in human HeLa cells assessed as accumulation at G2/M phase cell at 2 times IC50 at 2 times IC50 after 48 hrs using propidium iodide staining by flow cytometry (reference value: 22.05%); assay type: functional; procedure, shortened: as §2
HeLa [9] = experiment: Cell cycle arrest in human HeLa cells assessed as accumulation at G1 phase at 2 times IC50 after 48 hrs using propidium iodide staining by flow cytometry (reference value: 51.32%); assay type: functional; procedure, shortened: as §2
HeLa [10] = experiment: Cell cycle arrest in human HeLa cells assessed as accumulation at G2/M phase at 2 times IC50 after 24 hrs using propidium iodide staining by flow cytometry (reference value: 25.97%); assay type: functional; procedure, shortened: as §2
HeLa [11] = experiment: Cell cycle arrest in human HeLa cells assessed as accumulation at G2/M phase cell at 2 times IC50 after 72 hrs using propidium iodide staining by flow cytometry (reference value: 17.57%); assay type: functional; procedure, shortened: as §2
HeLa [12] = experiment: Cell cycle arrest in human HeLa cells assessed as accumulation at G1 phase at 2 times IC50 after 72 hrs using propidium iodide staining by flow cytometry (reference value: 49.90%); assay type: functional; procedure, shortened: as §2
HeLa [13] = experiment: Cell cycle arrest in human HeLa cells assessed as accumulation at G1 phase at 2 times IC50 after 24 hrs using propidium iodide staining by flow cytometry (reference value: 46.78%); assay type: functional; procedure, shortened: as §2
HeLa [14] = experiment: Cell cycle arrest in human HeLa cells assessed as accumulation at sub-G1 phase at 2 times IC50 after 72 hrs using propidium iodide staining by flow cytometry (reference value: 9.85%); assay type: functional; procedure, shortened: as §2

O=C(O)/C=C/C(=O)c1ccccc1
IC50 (K562): 30.2 µM | IC50 (HeLa [1]): 30.6 µM | IC50 [2]: 45.5 µM

CCc1ccc(C(=O)/C=C/C(=O)O)cc1
IC50 (K562): 5.53 µM | IC50 (HeLa [1]): 27.8 µM | IC50 [2]: 21 µM

CC(C)c1ccc(C(=O)/C=C/C(=O)O)cc1
IC50 (K562): 5.56 µM | IC50 (HeLa [1]): 4.9 µM | IC50 [2]: 25.7 µM

CCCCc1ccc(C(=O)/C=C/C(=O)O)cc1
IC50 (K562): 4.95 µM | IC50 (HeLa [1]): 4.78 µM | IC50 [2]: 6.74 µM

CC(C)(C)c1ccc(C(=O)/C=C/C(=O)O)cc1
IC50 (K562): 4.33 µM | IC50 (HeLa [1]): 5.1 µM | IC50 [2]: 8.74 µM

CCCCCCCCCCCCc1ccc(C(=O)/C=C/C(=O)O)cc1
IC50 (K562): 4.01 µM | IC50 (HeLa [1]): 5.82 µM | IC50 [2]: 7.85 µM

Cc1ccc(C(=O)/C=C/C(=O)O)c(C)c1
IC50 (K562): 5.35 µM | IC50 (HeLa [1]): 6.06 µM | IC50 [2]: 7.08 µM

Cc1ccc(C)c(C(=O)/C=C/C(=O)O)c1
IC50 (K562): 5.9 µM | IC50 (HeLa [1]): 7.86 µM | IC50 [2]: 22 µM

Cc1ccc(C(=O)/C=C/C(=O)O)cc1C
IC50 (K562): 5.62 µM | IC50 (HeLa [1]): 7.28 µM | IC50 [2]: 12.1 µM

O=C(O)/C=C/C(=O)c1ccc2c(c1)CCCC2
IC50 (K562): 5.6 µM | IC50 (HeLa [1]): 7.01 µM | IC50 [2]: 17.6 µM

CCc1ccc(C(C)C)cc1C(=O)/C=C/C(=O)O
IC50 (K562): 1.36 µM | IC50 (HeLa [1]): 4.89 µM | IC50 [2]: 5.94 µM

CC(C)c1ccc(C(=O)/C=C/C(=O)O)c(C(C)C)c1
IC50 (K562): 4.68 µM | IC50 (HeLa [1]): 4.06 µM | IC50 [2]: 5.36 µM

CC(C)c1ccc(C(C)C)c(C(=O)/C=C/C(=O)O)c1
IC50 (K562): 3.28 µM | IC50 (HeLa [1]): 4.75 µM | IC50 [2]: 6.23 µM

CCc1cc(CC)c(C(=O)/C=C/C(=O)O)c(CC)c1
IC50 (K562): 4.01 µM | IC50 (HeLa [1]): 6.53 µM | IC50 [2]: 7.28 µM

CC(C)c1cc(C(C)C)c(C(=O)/C=C/C(=O)O)c(C(C)C)c1
IC50 (K562): 4.67 µM | IC50 (HeLa [1]): 6.1 µM | IC50 [2]: 8.28 µM

CCc1c(C(=O)/C=C/C(=O)O)cc(C(C)C)cc1C(C)C
IC50 (K562): 5.1 µM | IC50 (HeLa [1]): 7.61 µM | IC50 [2]: 12.3 µM

Cc1cc(C2CCCCC2)c(C)cc1C(=O)/C=C/C(=O)O
IC50 (K562): 4.24 µM | IC50 (HeLa [1]): 2.38 µM | IC50 [2]: 6.64 µM

O=C(O)/C=C/C(=O)c1cc(C2CCCCC2)ccc1C1CCCCC1
Activity (HeLa [3]): 32.67% | IC50 (K562): 3.32 µM | Activity (HeLa [4]): 24.2% | Activity (HeLa [5]): 31.66% | Activity (HeLa [6]): 15.79% | IC50 (HeLa [1]): 1.26 µM | Activity (HeLa [7]): 12.64% | Activity (HeLa [8]): 16.73% | Activity (HeLa [9]): 36.94% | Activity (HeLa [10]): 15.36% | Activity (HeLa [11]): 16.57% | IC50 [2]: 4.28 µM | Activity (HeLa [12]): 38.3% | Activity (HeLa [13]): 39.98% | Activity (HeLa [14]): 21.71%

Cc1ccc(C(=O)/C=C/C(=O)O)c(Cl)c1
IC50 (K562): 14.6 µM | IC50 (HeLa [1]): 7.6 µM | IC50 [2]: 27.7 µM

O=C(O)/C=C/C(=O)c1ccc(F)cc1
IC50 (K562): 16.9 µM | IC50 (HeLa [1]): 28.4 µM | IC50 [2]: 33.8 µM

O=C(O)/C=C/C(=O)c1ccc(Cl)cc1
IC50 (K562): 21.7 µM | IC50 (HeLa [1]): 25.4 µM | IC50 [2]: 28.7 µM

O=C(O)/C=C/C(=O)c1ccc(Br)cc1
IC50 (K562): 11.2 µM | IC50 (HeLa [1]): 18.7 µM | IC50 [2]: 27.1 µM

O=C(O)/C=C/C(=O)c1ccc(Cl)cc1Cl
IC50 (K562): 58.5 µM | IC50 (HeLa [1]): 62.9 µM | IC50 [2]: > 100 µM

COc1ccc(C(=O)/C=C/C(=O)O)cc1
IC50 (K562): 12.3 µM | IC50 (HeLa [1]): 27.4 µM | IC50 [2]: 34.7 µM

COc1ccc(C(=O)/C=C/C(=O)O)c(OC)c1OC
IC50 (K562): > 100 µM | IC50 (HeLa [1]): 96.2 µM | IC50 [2]: > 100 µM

Cc1ccc(C(=O)/C=C/C(=O)O)cc1
IC50 (K562): 9.17 µM | IC50 (HeLa [1]): 7.62 µM | IC50 [2]: 28.4 µM

O=C(O)/C=C/C(=O)c1ccc(Cl)c(Cl)c1
IC50 (K562): 23.2 µM | IC50 (HeLa [1]): 28.3 µM | IC50 [2]: 32.3 µM
